Legend:
Intestine [1] = test: Drug uptake in Sprague-Dawley rat intestine at 22 MBq/body, iv administered as bolus coadministered with rifampicin measured after 60 mins by PET analysis; assay type: ADME, organism-based; details: in vivo, 1 h
How it was run: (§1)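 Rats were anesthetized with 1.5% isoflurane in nitrous oxide/oxygen (7/3). The 11C tracer (approx. 22 MBq per animal) was given as an IV bolus through a tail-vein catheter, followed by a 60 min microPET emission scan. Regions of interest were set on liver, intestine, kidney and urinary bladder. Uptake was decay-corrected to injection time and expressed as % dose/tissue or % dose/mL blood, normalized to injected radioactivity. Rifampicin was infused at 1.5 µmol/min/kg where applied.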

Liver [2] = test: Drug uptake in Sprague-Dawley rat liver at 22 MBq/body, iv administered as bolus coadministered with rifampicin measured after 2 mins by PET analysis; assay type: ADME, organism-based; details: in vivo; how it was run: as §1
[3] = Drug uptake in Sprague-Dawley rat urinary bladder at 22 MBq/body, iv administered as bolus measured after 60 mins by PET analysis; assay type: ADME, organism-based; details: in vivo, 1 h; how it was run: as §1
Intestine [4] = test: Drug uptake in Sprague-Dawley rat intestine at 22 MBq/body, iv administered as bolus measured after 60 mins by PET analysis; assay type: ADME, organism-based; details: in vivo, 1 h; how it was run: as §1
Liver [5] = test: Drug uptake in Sprague-Dawley rat liver at 22 MBq/body, iv administered as bolus measured up to 2 mins by PET analysis; assay type: ADME, organism-based; details: in vivo; how it was run: as §1
Kidney = test: Drug uptake in Sprague-Dawley rat kidney at 22 MBq/body, iv administered as bolus measured up to 2 mins by PET analysis; assay type: ADME, organism-based; details: in vivo; how it was run: as §1
Blood [6] = test: Drug metabolism in Mrp2 hereditary-deficient Sprague-Dawley rat blood assessed as radiometabolite formation at 22 MBq, iv administered as bolus within 20 mins by PET analysis; assay type: ADME, organism-based; details: in vivo
How it was run: (§2)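 Radiometabolite analysis, run apart from the PET scans. Blood, liver homogenate and bile were mixed with an equal volume of acetonitrile and centrifuged at 12,000 rpm for 2 min at 4 °C. The supernatant was diluted with mobile phase and run on reversed-phase HPLC (10 mM ammonium acetate/acetonitrile gradient, 2.0 mL/min). Detection was UV 254 nm plus a NaI(Tl) positron detector, reading intact tracer against metabolites.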

Liver [7] = test: Drug metabolism in Mrp2 hereditary-deficient Sprague-Dawley rat liver assessed as radiometabolite formation at 22 MBq, iv administered as bolus within 20 mins by PET analysis; assay type: ADME, organism-based; details: in vivo; how it was run: as §2
[8] = Drug metabolism in Mrp2 hereditary-deficient Sprague-Dawley rat bile assessed as radiometabolite formation at 22 MBq, iv administered as bolus within 20 mins by PET analysis; assay type: ADME, organism-based; details: in vivo; how it was run: as §2
Blood [9] = test: Drug metabolism in Mrp2 hereditary-deficient Sprague-Dawley rat blood assessed as radiometabolite formation at 22 MBq, iv administered as bolus at 2 mins by PET analysis; assay type: ADME, organism-based; details: in vivo; how it was run: as §2
Blood [10] = test: Drug uptake in Mrp2 hereditary-deficient Sprague-Dawley rat blood at 22 MBq, iv administered as bolus after 20 mins by PET analysis; assay type: ADME, organism-based; details: in vivo; how it was run: as §1
Liver [11] = test: Drug uptake in Mrp2 hereditary-deficient Sprague-Dawley rat liver at 22 MBq, iv administered as bolus after 20 mins by PET analysis; assay type: ADME, organism-based; details: in vivo; how it was run: as §1
[12] = Drug uptake in Mrp2 hereditary-deficient Sprague-Dawley rat bile at 22 MBq, iv administered as bolus after 20 mins by PET analysis; assay type: ADME, organism-based; details: in vivo
Hepatocyte [13] = test: Metabolic stability in human hepatocytes; assay type: ADME, cell-based
Hepatocyte [14] = test: Metabolic stability in rat hepatocytes; assay type: ADME, cell-based

C/C(=C\[11CH3])C(=O)O[C@H]1C[C@H](O)C=C2C=C[C@H](C)[C@H](CC[C@@H](O)C[C@@H](O)CC(=O)[O-])[C@H]21.[Na+]
Not Active: Drug uptake (Intestine [1]) | Drug uptake (Liver [2])
1.51%: Drug uptake [3]
Active: Drug uptake (Liver [5]) | Drug uptake (Kidney) | Drug metabolism (Blood [6]) | Drug metabolism (Liver [7]) | Drug metabolism [8] | Drug metabolism (Blood [9]) | Drug uptake (Blood [10]) | Drug uptake (Liver [11]) | Drug uptake [12]
67.9%: Drug uptake (Intestine [4])
Stable: Stability (Hepatocyte [13]) | Stability (Hepatocyte [14])
